# In ChEMBL document CHEMBL2086362, “Synthesis and characterization of novel 2-amino-3-benzoylthiophene derivatives as biased allosteric agonists and modulators of the adenosine A(1) receptor” (J Med Chem, 2012):
# The source made the active and inactive calls. The calls are words filed in the database; no cut-off is given here.
# What was measured:
# Assay type in all cases: functional, cell-based
# [1] = target: T1, Adenosine receptor A1 (Homo sapiens) (UniProt P30542); assay: Agonist activity at human A1 receptor expressed in CHO cells assessed as enhancement of R-PIA mediated ERK1/2 phosphorylation at 3 uM after 5 mins by Alpha-Screen assay
# T1 sequence (whole entry): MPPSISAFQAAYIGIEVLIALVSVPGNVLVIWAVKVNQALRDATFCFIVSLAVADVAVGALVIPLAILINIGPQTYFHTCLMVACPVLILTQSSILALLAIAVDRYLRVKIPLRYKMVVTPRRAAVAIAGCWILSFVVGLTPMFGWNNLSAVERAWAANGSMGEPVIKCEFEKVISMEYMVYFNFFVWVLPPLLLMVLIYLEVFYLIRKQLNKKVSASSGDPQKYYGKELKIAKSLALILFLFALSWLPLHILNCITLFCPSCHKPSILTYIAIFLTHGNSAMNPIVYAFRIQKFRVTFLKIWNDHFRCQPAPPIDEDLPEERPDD
# Procedure, shortened: (§1)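 Flp-In CHO cells stably expressing human A1R, 30000/well, serum-starved overnight, then 1 U/mL ADA for 30 min. Test compound (3 or 10 μM) added 5 min before an EC50 concentration of R-PIA (determined same day), then a further 5 min at 37 °C. pERK1/2 read by SureFire AlphaScreen. Mean of two to three experiments in triplicate.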
# [2] = target: T1, Adenosine receptor A1 (Homo sapiens); assay: Agonist activity at human A1 receptor expressed in CHO cells assessed as enhancement of R-PIA mediated ERK1/2 phosphorylation at 10 uM after 5 mins by Alpha-Screen assay; procedure, shortened: as §1
# [3] = target: T1, Adenosine receptor A1 (Homo sapiens); assay: Agonist activity at human A1 receptor expressed in CHO cells assessed as stimulation of ERK1/2 phosphorylation at 3 to 10 uM after 5 mins by Alpha-Screen assay
# Procedure, shortened: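 Flp-In CHO cells stably expressing human A1R, serum-starved overnight and pretreated with 1 U/mL ADA for 30 min. Compound (3 and 10 μM) applied alone, 5 min at 37 °C. Intrinsic agonism measured as ERK1/2 phosphorylation by SureFire AlphaScreen, with 3% FBS as positive control. Two to three experiments in triplicate.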
# [4] = target: T1, Adenosine receptor A1 (Homo sapiens); assay: Positive allosteric modulation at human A1 receptor expressed in CHO cells assessed as enhancement of R-PIA-mediated inhibition of forskolin-stimulated cAMP accumulation after 30 mins by Alpha-Screen assay
# Procedure, shortened: (§2)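 Serum-starved CHO-FlpIn hA1R cells were preincubated 30 min in phenol red-free DMEM with 0.1% BSA, 1 U/mL ADA and 500 μM IBMX. They were then treated with 10 μM forskolin plus R-PIA and/or modulator for 30 min at 37 °C, and cAMP was read by AlphaScreen. Data were normalized to 10 μM forskolin and fitted to an operational model of allosterism. Three experiments in duplicate.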
# [5] = target: T1, Adenosine receptor A1 (Homo sapiens); assay: Positive allosteric modulation at human A1 receptor expressed in CHO cells assessed as inhibition of forskolin-stimulated cAMP accumulation after 30 mins by Alpha-Screen assay; procedure, shortened: as §2
Activity [1] [%],Activity [2] [%],Activity [3],Activity [4],Activity [5],SMILES
86,87,–,–,–,Cc1ccc(C(=O)c2c(-c3cc(C(F)(F)F)cc(C(F)(F)F)c3)csc2N)cc1
90,90,–,–,–,Nc1scc(-c2cc(C(F)(F)F)cc(C(F)(F)F)c2)c1C(=O)c1ccc(Cl)c(Cl)c1
93,94,–,–,–,Nc1scc(-c2cccc(C(F)(F)F)c2)c1C(=O)c1cccc(C(F)(F)F)c1
90,86,–,–,–,Cc1sc(N)c(C(=O)c2cccc(C(F)(F)F)c2)c1-c1cccc(C(F)(F)F)c1
90,84,–,–,–,Nc1scc(-c2cc(C(F)(F)F)cc(C(F)(F)F)c2)c1C(=O)c1cccc(C(F)(F)F)c1
88,88,–,–,–,Nc1scc(-c2cccc(C(F)(F)F)c2)c1C(=O)c1ccc(Cl)c(Cl)c1
85,83,–,–,–,Cc1ccc(C(=O)c2c(-c3cccc(C(F)(F)F)c3)csc2N)cc1

# Further lines, the compound ahead of its results:
SMILES,Activity [1] [%],Activity [2] [%],Activity [3],Activity [4],Activity [5]
Cc1sc(N)c(C(=O)c2ccc(Cl)c(Cl)c2)c1-c1cccc(C(F)(F)F)c1,73,75,–,–,–
Cc1ccc(C(=O)c2c(N)sc(C)c2-c2cccc(C(F)(F)F)c2)cc1,86,90,–,–,–
Cc1sc(N)c(C(=O)c2ccc(Cl)cc2)c1-c1cc(C(F)(F)F)cc(C(F)(F)F)c1,84,88,–,–,–
Cc1sc(N)c(C(=O)c2ccc(Cl)cc2)c1-c1cccc(C(F)(F)F)c1,94,94,Active,Active,–
Cc1sc(N)c(C(=O)c2ccc(Cl)c(Cl)c2)c1-c1cc(C(F)(F)F)cc(C(F)(F)F)c1,78,84,–,–,–
Cc1sc(N)c(C(=O)c2cccc(C(F)(F)F)c2)c1-c1cc(C(F)(F)F)cc(C(F)(F)F)c1,84,84,–,–,–
Cc1sc(N)c(C(=O)c2ccccc2)c1-c1cc(C(F)(F)F)cc(C(F)(F)F)c1,83,95,–,–,–
Cc1sc(N)c(C(=O)c2ccccc2)c1-c1cccc(C(F)(F)F)c1,77,73,Active,Active,Active
Cc1ccc(C(=O)c2c(N)sc(C)c2-c2cc(C(F)(F)F)cc(C(F)(F)F)c2)cc1,92,80,–,–,–
